# Results reported in ChEMBL document CHEMBL1145787, “Synthesis and structure-activity relationship of N-substituted 4-arylsulfonylpiperidine-4-hydroxamic acids as novel, orally active matrix metalloproteinase inhibitors for the treatment of osteoarthritis” (J Med Chem, 2003).
# Tests used:
# [1] = In vivo inhibitory activity against Matrix metalloprotease enzyme by dialysis implant assay, value is relative to activity of CGS-27023 (35+/-3) at 25 mg/kg. po; format: functional
# [2] = molecular target: Disintegrin and metalloproteinase domain-containing protein 17 (Homo sapiens, UniProt P78536); experiment: Inhibition of Tumor necrosis factor alpha converting enzyme (TACE) at 10 uM
# Disintegrin and metalloproteinase domain-containing protein 17, sequence (P78536 whole entry, the tested form may be a part): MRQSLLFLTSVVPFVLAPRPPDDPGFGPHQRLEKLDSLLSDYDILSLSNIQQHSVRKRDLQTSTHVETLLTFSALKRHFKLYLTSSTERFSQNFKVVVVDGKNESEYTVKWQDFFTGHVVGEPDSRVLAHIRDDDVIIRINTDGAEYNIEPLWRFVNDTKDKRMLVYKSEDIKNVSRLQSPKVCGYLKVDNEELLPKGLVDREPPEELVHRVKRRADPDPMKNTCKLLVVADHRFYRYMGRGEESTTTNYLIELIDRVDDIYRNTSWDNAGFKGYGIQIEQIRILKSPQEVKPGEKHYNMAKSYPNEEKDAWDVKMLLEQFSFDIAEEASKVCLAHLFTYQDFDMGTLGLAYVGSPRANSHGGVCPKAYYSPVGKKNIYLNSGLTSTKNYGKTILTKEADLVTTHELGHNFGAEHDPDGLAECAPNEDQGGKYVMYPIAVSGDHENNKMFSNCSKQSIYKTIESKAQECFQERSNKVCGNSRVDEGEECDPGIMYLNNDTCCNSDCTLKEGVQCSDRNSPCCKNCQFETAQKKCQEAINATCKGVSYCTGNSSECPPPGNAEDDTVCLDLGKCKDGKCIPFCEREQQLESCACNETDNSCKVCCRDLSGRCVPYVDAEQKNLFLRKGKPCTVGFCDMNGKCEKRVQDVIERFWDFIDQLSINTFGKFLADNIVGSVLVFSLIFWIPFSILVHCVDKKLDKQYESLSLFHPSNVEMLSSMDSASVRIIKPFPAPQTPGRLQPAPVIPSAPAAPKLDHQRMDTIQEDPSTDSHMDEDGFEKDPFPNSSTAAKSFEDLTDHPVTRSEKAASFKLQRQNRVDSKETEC
# Outline: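 Dose–response curves were not generated when inhibition was below 60% at 10 μM.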
# Collagenase 3 = Collagenase 3 (Homo sapiens, UniProt P45452)
# [3] = molecular target: Matrix metalloproteinase-9 (Homo sapiens, UniProt P14780); experiment: In vitro inhibitory activity against matrix metalloprotease-9.
# Matrix metalloproteinase-9, sequence (P14780 whole entry): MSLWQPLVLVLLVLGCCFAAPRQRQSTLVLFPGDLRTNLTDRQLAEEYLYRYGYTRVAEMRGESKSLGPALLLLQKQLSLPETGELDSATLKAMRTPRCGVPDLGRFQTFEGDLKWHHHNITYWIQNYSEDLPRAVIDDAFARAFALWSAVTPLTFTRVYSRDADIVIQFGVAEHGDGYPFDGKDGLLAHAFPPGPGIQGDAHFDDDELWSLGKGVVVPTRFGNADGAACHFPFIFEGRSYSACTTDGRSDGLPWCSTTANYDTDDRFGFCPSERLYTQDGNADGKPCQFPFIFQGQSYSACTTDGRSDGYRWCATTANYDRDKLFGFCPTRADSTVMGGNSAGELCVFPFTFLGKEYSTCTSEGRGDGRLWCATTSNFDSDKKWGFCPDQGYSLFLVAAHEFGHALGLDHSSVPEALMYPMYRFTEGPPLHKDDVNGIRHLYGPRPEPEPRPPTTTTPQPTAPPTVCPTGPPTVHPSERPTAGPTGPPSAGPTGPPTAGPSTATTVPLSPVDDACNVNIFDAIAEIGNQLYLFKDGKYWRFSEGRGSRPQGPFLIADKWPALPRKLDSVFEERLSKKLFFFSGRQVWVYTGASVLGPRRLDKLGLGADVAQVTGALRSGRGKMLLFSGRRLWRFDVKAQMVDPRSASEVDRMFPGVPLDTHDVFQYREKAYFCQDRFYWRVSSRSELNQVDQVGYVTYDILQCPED
# [4] = In vivo inhibition of Matrix metalloprotease enzyme by Sponge-wrapped cartilage assay, value is relative to activity of RS-130830 (40+/-2) at 10 mg/kg. po. bid; format: functional
# [5] = In vivo inhibitory activity against Matrix metalloprotease enzyme by dialysis implant assay, value is relative to activity of CGS-27023 (43+/-2) at 25 mg/kg. po; format: functional
SMILES,inhibition in vivo at 25 mg/kg [1] [%],inhibition [2] [%],IC50 (Collagenase 3) [nM],IC50 [3] [nM],inhibition in vivo at 10 mg/kg [4] [%],inhibition in vivo at 25 mg/kg [5] [%]
CCCCOc1ccc(S(=O)(=O)C2(C(=O)NO)CCN(Cc3ccc(F)cc3)CC2)cc1,48,39,5,–,–,–
CCCCOc1ccc(S(=O)(=O)C2(C(=O)NO)CCN(C)CC2)cc1,–,–,2,10,12,64
